In ChEMBL document CHEMBL1140002, “Synthesis and biological evaluation of (R)-N-(diarylmethylthio/sulfinyl)ethyl/propyl-piperidine-3-carboxylic acid hydrochlorides as novel GABA uptake inhibitors” (Bioorg Med Chem Lett, 2007) one finds IC50 data, which are given here for 13 compounds.

Structures can show the parent of a compound that is named as a salt.

By IC50 is commonly meant the point on the concentration scale where inhibition reaches its midpoint. A high value points to lower potency.

This assay addresses Sodium- and chloride-dependent GABA transporter 1 (Mus musculus, UniProt P31648). Briefly: Inhibition of [3H]GABA uptake at mouse GAT1 expressed in D8 cells. The class given is cell-based. The essentials:
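D8 cells in RPMI1640 with 10% FBS grown to near confluence (~60,000 cells/well), rinsed with PBS, pre-incubated 10 min at rt in HBSS. Stopped by aspirating HBSS, three rapid cold PBS washes, cells solubilized in 2 N NaOH; uptake quantified by liquid scintillation counting.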
On to `COc1ccc(C(SCCCN2CCC[C@@H](C(=O)O)C2)c2ccc(OC)cc2)cc1`, for which 120 µM corresponded to half-maximal inhibition (IC50).
The compound `Cc1ccc(C(c2ccc(C)cc2)[S+]([O-])CCN2CCC[C@@H](C(=O)O)C2)cc1` (stereo partly drawn) gave an IC50 of 1.18 µM.
For the compound `COc1ccc(C(SCCN2CCC[C@@H](C(=O)O)C2)c2ccc(OC)cc2)cc1`, the midpoint of inhibition, the IC50, lay at 4800 µM.
The compound `Cc1ccsc1C(=CCCN1CCC[C@@H](C(=O)O)C1)c1sccc1C` [TIAGABINE HYDROCHLORIDE] came in with an IC50 of 0.08 µM.
Regarding `Cc1ccc(C(SCCCN2CCC[C@@H](C(=O)O)C2)c2ccc(C)cc2)cc1`, the IC50 stood at 15.8 µM.
The same measure for `O=C(O)[C@@H]1CCCN(CC[S+]([O-])C(c2ccccc2)c2ccccc2)C1` (stereo partly drawn): 0.92 µM.
For `O=C(O)[C@@H]1CCCN(CCSC(c2ccccc2)c2ccccc2)C1` the value was 1600 µM; for `Cc1ccccc1C(SCCCN1CCC[C@@H](C(=O)O)C1)c1cccc(C)c1C` (stereo partly drawn), 16.9 µM.
`Cc1ccc(C(SCCN2CCC[C@@H](C(=O)O)C2)c2ccc(C)cc2)cc1` registered an IC50 of 240 µM.
On to `O=C(O)[C@@H]1CCCN(CCCSC(c2ccccc2)c2ccccc2)C1`, for which the IC50 came out at 11.6 µM.
Compound `COc1ccc(C(c2ccc(OC)cc2)[S+]([O-])CCN2CCC[C@@H](C(=O)O)C2)cc1` (stereo partly drawn) displayed an IC50 of 589 µM.
For `Cc1ccccc1C(c1cccc(C)c1C)[S+]([O-])CCN1CCC[C@@H](C(=O)O)C1` (stereo partly drawn) the value was 105 µM; for `Cc1ccccc1C(SCCN1CCC[C@@H](C(=O)O)C1)c1cccc(C)c1C` (stereo partly drawn), 2130 µM.
